AI-2 QS mod – modulators of Vibrio harveyi AI-2 quorum sensing system. activity change, % at 7.5 µM. 300,000 tested, 0.4% active. AID 2094. Vibrio harveyi JMH597 AI-2 luminescence/OD600 ratio, 9 h; stronger effect = lower value; strain lacks LuxN and CqsS sensors; 0 = neutral-control median; in the data active = activity change below about -75%, passing the limit was not always enough; inconclusive = no clear call, values can overlap the other calls;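 also: luminescence divided by OD600 gain over 9 h not by final OD600 alone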
T cruzi inh – T. cruzi replication inhibition; T. cruzi beta-gal in NIH3T3, luminescence, 90 h; 300,000 tested, 1.4% active; AID 1885; inhibition, % (concentration not given with the values);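 active = mean inhibition across valid replicates above about 55%, limit read from the data; inconclusive = mean below that limit but half or more replicates reach it; inactive = mean below it, under half of replicates reach it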;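 also: signal also drops with host cell toxicity which is not excluded here; higher percent means less beta-gal luminescence so fewer parasites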
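Assay system: NIH/3T3 host cells with β-galactosidase reporter T. cruzi; input: 5,000 host fibroblasts per well; compound: single 50 nL compound addition per well in DMSO; timing: ≥90 h infection period, 3 h prior cell attachment; measured by: GalScreen β-gal luminescence, detergent lysis, 60 min; evaluation: percent inhibition of parasite-derived β-gal signal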
HIF activator – HIF pathway transcriptional activation; U2OS HRE-luciferase reporter, luminescence; normalized: DMSO 0%, desferrioxamine 100%; activation, % at 7.5 µM (by protocol); 300,000 tested, 0.32% active; AID 1910;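 active = mean activation of at least 10% of the iron chelator positive control signal, with at least half of replicates also reaching 10%; inconclusive = mean and replicate majority disagree about reaching 10%; inactive = mean and most replicates under 10%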
ARNT-TACC3 inh – disruptors of human ARNT/TACC3 interaction; 390,000 tested, 0.66% active; AlphaScreen His-ARNT PAS-B/GST-TACC3 binding, luminescence; TACC3 fragment carries E629A point mutation; Q9Y6A5; inhibition, % at 9.99 µM;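 active = mean inhibition of replicates at least 50% and at least half of replicates each reaching 50%; inconclusive = half or more replicates reach 50% but mean below 50%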
JMH597 growth – retest Vibrio harveyi JMH597 growth inhibition; shares compounds with AI-2 QS mod; OD600 absorbance, 9 h; lacks LuxN and CqsS sensors; growth inhibition, % at 7.5 µM; 750 tested, 1% active; AID 2726;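 active = every replicate shows growth inhibition above 50%; inconclusive = at least half, but not all, replicates pass that cutoff; inactive = fewer than half of replicates pass it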
BB721 const-QS lum – retest counter-screen: BB721 constitutive quorum sensing luminescence decrease; Vibrio harveyi BB721 luminescence, 9 h; inhibition, % at 7.5 µM; 750 tested, 95% active; shares compounds with AI-2 QS mod; AID 2727;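 active = inhibition above about 80% in every replicate, not just on average, limit read from the data; inconclusive = at least half of replicates past the limit, but not all; inactive = fewer than half of replicates past the limit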
BB721 growth – retest Vibrio harveyi BB721 growth inhibition. shares compounds with AI-2 QS mod. OD600 absorbance, 9 h. growth inhibition, % at 7.5 µM. 750 tested, 3% active;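 active = every replicate shows growth inhibition above 50%; inconclusive = at least half but not all replicates above 50% inhibition; inactive = under half of replicates above 50% inhibition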
JMH597 AI-2 mod – Vibrio harveyi AI-2 signaling luminescence modulation – JMH597 strain, confirmation; Vibrio harveyi JMH597 AI-2 quorum sensing luminescence, 9 h; luxN and CqsS knockout, AI-2 only; 750 tested, 97% active; inhibition, % at 7.5 µM; shares compounds with AI-2 QS mod;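 active = every replicate shows more than 75% inhibition of signal versus neutral control wells; inconclusive = half to three quarters of replicates exceed 75% inhibition; inactive = fewer than half of replicates exceed 75% inhibition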
Hits are given with their value; - = inactive; ? = inconclusive; . = no result shown. An excerpt weighted towards active compounds, which were near 2% of everything screened.

SMILES	AI-2 QS mod	T cruzi inh	HIF activator	ARNT-TACC3 inh	JMH597 growth	BB721 const-QS lum	BB721 growth	JMH597 AI-2 mod
CCOC(=O)c1ccc(NC(=O)CCc2ccc(CC)o2)cc1	-	-	-	-	.	.	.	.
NC(=S)Nc1cc(Cl)cc(Cl)c1	-82	-	-	.	-	-	-	?
Cc1cccc(/C=N/NC(=O)Cc2ccc(Cl)cc2)c1O	-	-	-	-	.	.	.	.
CCOc1ccc(NS(=O)(=O)c2ccc(N)cc2)cc1	?	-	-	-	-	98.6	-	99.8
COC(=O)C1CCCCN1C(=O)c1cc(COc2cccc3cccnc23)on1 (stereo not given)	-	-	-	-	.	.	.	.
CC1CC(=O)N(CC(=O)Nc2ccc(Br)cc2)c2ccccc2S1(=O)=O (stereo not given)	-83.1	-	-	-	-	95.8	-	96.9
CC(=O)c1ccc(NCCC(=O)c2ccccc2)cc1	-83	-	-	-	-	93	-	95
CN1[C@@H]2c3ccc(-c4ccccc4)c(=O)n3C[C@@H]2[C@@H](CO)[C@@H]1C(=O)N1CCc2ccccc2C1	.	.	.	-	.	.	.	.
Cc1cccc(NC(=O)CN2C(=O)NC(C)(c3ccc4c(c3)OCO4)C2=O)c1 (stereo not given)	-87.0	-	-	-	-	88.4	-	91.9
CC1(c2ccc3c(c2)OCO3)NC(=O)N(CC(=O)Nc2ccc(N3CCOCC3)cc2)C1=O (stereo not given)	-88.4	-	-	-	-	87.6	-	93.7
CN1CCN(S(=O)(=O)c2ccc(Oc3ccc(Br)cc3F)nc2)CC1	-84	-	-	-	-	82	-	99
CO[C@H]1CN(C)C(=O)c2cc(NC(=O)Nc3ccccc3)ccc2OC[C@H](C)N(C(=O)CN(C)C)C[C@@H]1C	.	.	.	-	.	.	.	.
COc1ccc(-c2ccc3c(c2)[C@@H]2[C@@H](CCN2C(=O)C2CCOCC2)[C@H](CO)N3C)cc1	.	.	.	-	.	.	.	.
O/N=C/Cc1[nH]c2ccccc2c1-c1ccccc1	-96	-	-	-	-	95	-	99
COc1ccccc1N(CC(=O)Nc1cccc(C(F)(F)F)c1)S(C)(=O)=O	-	-	-	-	.	.	.	.
COCC(=O)Nc1ccc2c(c1)[C@@H]1C[C@@H](CC(=O)NCc3cc(F)ccc3F)O[C@@H](CO)[C@@H]1O2	.	.	.	-	.	.	.	.
CC(C)CCNC(=O)NC(=O)COc1ncnc2sccc12	-80.9	-	-	-	-	95.9	-	97.1
CN(Cc1nccs1)C(=O)c1cc(COc2cccc3cnccc23)on1	-93.9	-	-	-	-	97.4	-	98.7
O=C(/C=C/c1ccccc1[N+](=O)[O-])NCc1ccc(Cl)cc1	?	-	-	-	-	91	-	93
CCc1ccc(CCC(=O)Nc2ccc(Cl)cc2)o1	-89	-	-	-	-	96	-	98
COC(=O)c1cc(OC)c(OC)cc1NC(=O)c1ccc(Br)o1	?	-	-	-	-	-	-	-
Cc1ccc(CSc2nnc(-c3ccccn3)n2N)cc1	?	-	-	.	-	91.4	-	94.6
O=C(N/N=C/c1ccc(O)c(O)c1)c1cccc(S(=O)(=O)N2CCCCC2)c1	.	-	-	-	.	.	.	.
C[C@H]1CN([C@@H](C)CO)C(=O)c2cccc(NS(=O)(=O)c3ccc(F)cc3)c2O[C@@H]1CN(C)C(=O)Nc1ccccc1	.	.	.	-	.	.	.	.
O=C(Cn1c(=O)sc2ccccc21)Nc1ccc(S(=O)(=O)N2CCCCC2)cc1	-89.8	-	-	-	-	96.3	-	98.6
SMILES	AI-2 QS mod	T cruzi inh	HIF activator	ARNT-TACC3 inh	JMH597 growth	BB721 const-QS lum	BB721 growth	JMH597 AI-2 mod
O=C(C[C@H]1CC[C@@H]2[C@H](COC[C@@H](O)CN2C(=O)c2ccccc2F)O1)NCc1ccc(F)cc1	.	.	.	-	.	.	.	.
CCc1nn(CC(=O)Nc2ccc(Br)c(C)c2)c(=N)s1	-95.0	-	-	-	-	98.8	-	99.3
Cc1cccc(OCc2cc(-c3ccccc3)no2)c1C	-95.5	-	-	-	-	99.1	-	99.4
COC(=O)C1CCCCN1C(=O)c1cc(COc2cccc3cnccc23)on1 (stereo not given)	-90.6	-	-	-	-	91.9	-	95.2
COc1ccc(S(=O)(=O)N(C)C[C@@H]2Oc3ccc(NS(C)(=O)=O)cc3CC(=O)N([C@@H](C)CO)C[C@H]2C)cc1	.	.	.	-	.	.	.	.
O=C(Nc1ccc(Nc2ccccc2)cc1)c1ccccc1F	-85.6	-	-	-	-	94.3	-	94.4
O=C(Nc1cc(-c2ccccc2)[nH]n1)c1ccccc1	-79.3	-	-	-	-	87.6	-	93.0
C[C@H]1CN([C@@H](C)CO)C(=O)c2cc(-c3ccncc3)cnc2O[C@@H]1CN(C)C(=O)c1ccncc1	.	.	.	-	.	.	.	.
O=C(C[C@@H]1CC[C@H]2[C@@H](COC[C@@H](O)CN2C(=O)c2ccc(F)cc2)O1)Nc1ccc(-c2ccccc2)cc1	.	.	.	-	.	.	.	.
c1ccc(Cc2ccc(OCCn3cncn3)cc2)cc1	?	-	-	-	-	89	-	93
COc1ccc(S(=O)(=O)Nc2ccc3c(c2)C(=O)N([C@H](C)CO)C[C@H](C)[C@H](CN(C)C(=O)c2ccncc2)OCCCC[C@@H](C)O3)cc1	.	.	.	-	.	.	.	.
CCN1CCN(c2ccc(S(=O)(=O)N3CCCCC3)cc2NC(=O)c2cccc(F)c2)CC1	-	-	-	-	.	.	.	.
CCCN(C)C[C@@H]1Oc2ncc(-c3cccc(C(=O)N(C)C)c3)cc2C(=O)N([C@@H](C)CO)C[C@H]1C	.	.	.	-	.	.	.	.
COCCNC(=O)CCc1nnc(Cc2ccc(-c3ccccc3)cc2)o1	-	-	-	-	.	.	.	.
CC(C)(C)c1ccc(/C=C/C(=O)N2CCCCC2)cc1	-86	-	-	-	-	94	-	97
CC1CCN(C(=O)c2cc(-c3ccc4c(c3)OCO4)on2)CC1	-90.0	-	-	-	-	96.4	-	97.2
O=C(C[C@@H]1CC[C@H]2[C@@H](COC[C@H](O)CN2Cc2ccccc2)O1)NCc1ccccc1Cl	.	.	.	-	.	.	.	.
Cc1ccc(CSc2nnc(-c3cccnc3)o2)cc1	-96.2	-	-	-	-	99.1	-	99.4
COCC(=O)Nc1ccc2c(c1)C(=O)N(C)C[C@@H](OC)[C@@H](C)CN(Cc1cc(F)ccc1F)[C@@H](C)CO2	.	.	.	-	.	.	.	.
COc1ccc(S(=O)(=O)N(C)C[C@@H]2OCCCC[C@@H](C)Oc3ccc(NC(=O)Nc4ccc5c(c4)OCO5)cc3C(=O)N([C@@H](C)CO)C[C@H]2C)cc1	.	.	.	-	.	.	.	.
COc1ccc(CN=Cc2c(O)[nH]c3ccccc23)cc1	-90.2	-	-	-	-	96.2	-	97.4
O=C(Nc1ccc(F)cc1)N[C@@H]1C=C[C@H](CC(=O)N2CCOCC2)O[C@@H]1CO	.	.	.	-	.	.	.	.
Cc1ccc(S(=O)(=O)CC(=O)Nc2ncc([N+](=O)[O-])s2)cc1	-	-	-	-	.	.	.	.
Cc1ccc(CNc2oc(-c3cccs3)nc2C#N)cc1	-94	-	-	-	-	97	?	98
CCOC(=O)CC1CCCCN1C(=O)c1cc(COc2cccc3cnccc23)on1 (stereo not given)	-86.5	-	-	-	-	87.6	-	93.3
COC(=O)c1ccc(Oc2ccc(C(C)(C)C)cc2)c([N+](=O)[O-])c1	?	-	-	-	-	83.6	?	90.7

Assay outcomes as filed in PubChem.
